Source: PubChem BioAssay
PAD4 FP inh – PAD4 (human) enzyme inhibition. Q9UM07. AID 485272. inhibition, % at 6.36 µM. hit rate 0.41% among 330,000. recombinant PAD4, RCA probe fluorescence polarization;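 active = percent inhibition above a cutoff equal to the mean of all tested compounds plus 3 SD, cut at about 15% in these data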
Apaf1 inhib – inhibitors of human Apaf-1 apoptosome. reconstituted apoptosome caspase-3 activity, DEVD-Rh110 fluorescence. inhibition, % at 20 µM. hit rate 0.71% among 330,000. AID 489030; active = inhibition of at least 40% at 20 µM
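Assay system – apoptosome proteins · Medium – Hepes buffer, pH 7.5 · Also added – cytochrome c with DEVD-Rh110 · Timing – 30 min compound preincubation, 50 min activation, room temperature · Detection – Rh110 fluorescence, excitation 480 nm, emission 540 nm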
GSTO1 counter – GSTO1 inhibition, counter-screen for RBBP9 inhibitors | P78417 | recombinant GSTO1, activity-based probe fluorescence polarization | inhibition, % at 5.96 µM | hit rate 1.1% among 300,000;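 active = inhibition above the campaign mean inhibition plus 3 SD, cut at about 35% in these data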
Target sequence (P78417 whole entry, looked up): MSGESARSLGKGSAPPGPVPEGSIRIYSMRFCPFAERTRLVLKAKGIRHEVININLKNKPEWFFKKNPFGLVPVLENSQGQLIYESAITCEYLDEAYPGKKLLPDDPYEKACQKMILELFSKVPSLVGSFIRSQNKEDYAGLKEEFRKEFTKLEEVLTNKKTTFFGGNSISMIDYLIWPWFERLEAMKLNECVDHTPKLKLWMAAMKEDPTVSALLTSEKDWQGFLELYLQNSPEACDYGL
Fh CTSL1 inh – blocks F. hepatica cathepsin L1 in PFM18AAP counter-screen; recombinant F. hepatica cathepsin L1, Z-Leu-Arg-MCA fluorescence; inhibition, % at 5.96 µM; hit rate 0.49% among 300,000;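 active = inhibition above the mean of all tested compounds plus 3 SD, set per screening campaign, cut at about 17% in these data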
UCH37 inh – blocks the human deubiquitinase UCH37 | Q9Y5K5 | purified proteasome/UCH37, Ub-AMC cleavage fluorescence | inhibition, % (concentration not given with the values) | hit rate 0.33% among 330,000 | AID 588478;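 active = mean inhibition over replicate wells above about 20%, limit read from the data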
Target sequence (Q9Y5K5 whole entry, looked up): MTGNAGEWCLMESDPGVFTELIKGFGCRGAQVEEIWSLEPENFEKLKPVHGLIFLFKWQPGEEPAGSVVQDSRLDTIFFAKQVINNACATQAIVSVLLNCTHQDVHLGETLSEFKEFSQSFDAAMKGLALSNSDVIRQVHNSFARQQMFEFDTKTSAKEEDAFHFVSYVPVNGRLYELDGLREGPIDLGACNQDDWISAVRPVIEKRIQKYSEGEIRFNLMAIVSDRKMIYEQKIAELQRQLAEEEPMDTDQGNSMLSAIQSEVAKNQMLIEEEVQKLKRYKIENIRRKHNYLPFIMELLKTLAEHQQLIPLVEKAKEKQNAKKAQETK
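System: Proteasome-associated human UCH37 deubiquitinase; Input: 0.15 nM proteasome in added enzyme buffer; Also added: Ub-AMC substrate from 1 µM stock; Incubation: 30 min compound-proteasome preincubation then 25 min substrate reaction, room temperature; Detection: fluorescence, ex 355 nm, em 460 nm; Read-out: % inhibition of Ub-AMC cleavage fluorescence; Benchmarks: no-proteasome and no-compound wells.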
PP5 inh – PP5 (human) phosphatase inhibition; purified PP5c, OMFP substrate fluorescence; inhibition, % at 6.7 µM; hit rate 0.18% among 320,000;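 active = inhibition above the campaign's mean inhibition across all tested compounds plus 3 SD, cut at about 9.5% in these data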
GSTO1 confirm – confirmation of human GSTO1 inhibitors. shares compounds with GSTO1 counter. hit rate 54% among 2,400. recombinant GSTO1, probe fluorescence polarization. inhibition, % at 5.96 µM;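 active = inhibition above the primary screen's cutoff, its mean inhibition plus 3 SD, cut at about 35% in these data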;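 also: loss of polarization as inhibitors block binding of rhodamine sulfonate ester activity probe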
PP5 inh confirm – confirmation of human PP5 phosphatase inhibitors; inhibition, % at 6.7 µM; AID 2331; hit rate 22% among 460; Purified PP5, fluorogenic phosphatase substrate, fluorescence; shares compounds with PP5 inh; in the data active = inhibition above about 9.5%
PP1 inh counter – counter-screen for PP5 inhibitors: human PP1 phosphatase inhibition | shares compounds with PP5 inh | PP1 enzyme, fluorescent phosphatase substrate | inhibition, % at 6.7 µM | hit rate 4% among 460; in the data active = inhibition above about 16%
PAD4 FP conf – confirmation of human PAD4 inhibitors; shares compounds with PAD4 FP inh; recombinant PAD4, RCA probe fluorescence polarization; inhibition, % at 6.36 µM; hit rate 28% among 1,200;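 active = mean inhibition across replicates above the hit cutoff set by the earlier primary screen, cut at about 15% in these data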;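 also: inhibitors block active-site labeling by the probe so polarization falls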
Apaf-1 inh conf – Apaf-1 inhibition, single-dose confirmed | AID 504614 | reconstituted apoptosome, caspase-3 DEVD-Rh110 fluorescence | inhibition, % at 20 µM | hit rate 25% among 1,800 | shares compounds with Apaf1 inhib;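 active = mean inhibition of at least 40% at 20 µM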
Rh110 interf inh – Rh110 signal interference in Apaf-1 inhibitor counter-screen; shares compounds with Apaf1 inhib; Rh110 fluorescence interference, quenched caspase reaction; activation (fluorescence interference), % at 20 µM; 1,800 tested, under 10 active; AID 504615;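 active = signal rise of 40% or more at 20 µM, treated as a fluorescence artifact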
Fluor interf inh – Apaf-1 inhibitor counter-screen fluorescence artifact. shares compounds with Apaf1 inhib. fluorescence interference counterscreen, Apaf-1 assay format. IC50, µM. 460 tested, under 10 active. AID 588538; call rule not given here
UCH37 confirm – UCH37 Ub-AMC cleavage inhibition, confirmed | shares compounds with UCH37 inh | Proteasome-bound UCH37, Ub-AMC cleavage fluorescence | inhibition, % at 20 µM | hit rate 27% among 480;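 active = average inhibition over replicates above about 50%, so the earlier screening hit is confirmed, limit read from the data; inactive = the rest, counted as false positives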;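 also: based on cleavage rate fitted by regression over a 30 min kinetic read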
Large screens that a line does not name were inactive (follow-up assays come after a bar, where shown). Most compounds without a hit are left out; they make up all but 2% or so of the library.

Nc1ccc2ccc3cccc[n+]3c2c1	none (no result: UCH37 inh)
C=CCn1c(O)c(C=Nc2ccc(N(CC)CC)cc2)c(=O)[nH]c1=O	PAD4 FP inh 28 | PAD4 FP conf inactive
COC(=O)C1=C(c2c(C)noc2C)C[C@@H]2CC[C@H]1N2C(=O)N1CCc2cc(OC)c(OC)cc2C1	none (no result: GSTO1 counter, Fh CTSL1 inh)
Cc1ccc2c(c1)C1CN(C)CCC1N2C(=O)/C(C#N)=C/c1ccc2c(c1)OCO2 (configuration not stated)	none
O=C1NC(=O)C(C(CC(=O)c2ccccc2)c2ccccc2)C(=O)N1 (configuration not stated)	none
Nc1c(C(=O)OCc2ccccc2)c2nc3ccccc3nc2n1Cc1cccs1	PAD4 FP inh 25, Apaf1 inhib 86, GSTO1 counter 51 | GSTO1 confirm inactive | PAD4 FP conf inactive | Apaf-1 inh conf inactive | Rh110 interf inh inactive
Cc1cc(C)cc(-n2c(O)c(C=Nc3ccc(N4CCOCC4)cc3)c(=O)[nH]c2=S)c1	none
Cc1ccc(-c2nc3ccc(C)cn3c2CC(=O)N(C)C)cc1	PAD4 FP inh 17 | PAD4 FP conf inactive
Cc1[nH]n(-c2ccccc2)c(=O)c1C(c1ccc([N+](=O)[O-])cc1)c1c(C)[nH]n(-c2ccccc2)c1=O	PAD4 FP inh 66, Apaf1 inhib 79, GSTO1 counter 59, PP5 inh 9.9 | PP5 inh confirm 16 | PP1 inh counter inactive | PAD4 FP conf inactive | Apaf-1 inh conf inactive | Rh110 interf inh inactive
CCCCn1c(O)c(C(C)=NCCCn2ccnc2)c(=O)[nH]c1=O	PAD4 FP inh 27 | PAD4 FP conf 16
CCOC(=O)c1cncn1[C@H](C)c1ccccc1	none
O=c1c(C=Nc2cccnc2Cl)c(O)n(CCCCl)c(=O)n1C1CCCCC1	none
CC(C)C[C@H](NP(=O)(O)O[C@@H]1O[C@@H](C)[C@H](O)[C@@H](O)[C@H]1O)C(=O)N[C@@H](Cc1c[nH]c2ccccc12)C(=O)O	none
FC(F)(F)c1ccccc1CCN1CCNCC1	none
O=c1[nH]c(O)c(N=Nc2ccc3c(c2)OCCO3)c(=O)[nH]1	none
CC/C(=N\NC(=O)c1ccccc1O)c1c(O)n(C2CCCCC2)c(=O)[nH]c1=O	none (no result: UCH37 inh)
CCOC(=O)c1ccc(NC(=O)C2C3C=CC(O3)C2C(=O)O)cc1 (configuration not stated)	PP5 inh 28 (no result: UCH37 inh) | PP5 inh confirm inactive | PP1 inh counter inactive
CC(=O)Nc1ccccc1OC(=O)N(C)C	none
CC1=NN(c2ccccc2)C(=O)C1/C=C1\C(=O)NC(=O)N(c2cc(C)cc(C)c2)C1=O (configuration not stated)	PAD4 FP inh 26, GSTO1 counter 36 | PAD4 FP conf inactive
CCC(=NCC1CCCO1)c1c(O)n(-c2ccc(Cl)cc2)c(=O)[nH]c1=O (configuration not stated)	none
COCCCn1c(N)c(C(=O)NCc2ccco2)c2nc3ccccc3nc21	Apaf1 inhib 95, GSTO1 counter 76 (no result: UCH37 inh) | GSTO1 confirm inactive | Apaf-1 inh conf inactive | Rh110 interf inh inactive
Cn1c(Cn2cnc([N+](=O)[O-])n2)nnc1SCC(=O)Nc1cccc(Cl)c1	none
COc1ccc2c(c1OC)C(=O)OC2C1c2cc3c(cc2CCN1C)OCO3 (configuration not stated)	none
O=C1NC(c2ccccc2Br)=N/C1=C\c1ccco1	none
Cc1ccccc1NC(=O)Cc1nc(COC(=O)Cc2ccccc2)cs1	PAD4 FP inh 47 (no result: GSTO1 counter, Fh CTSL1 inh, UCH37 inh) | PAD4 FP conf inactive
CN(C)C(=O)Oc1cccc2c(OC(=O)N(C)C)cccc12	PAD4 FP inh 24 | PAD4 FP conf inactive
O=C(COc1ccc(Cl)cc1)N1CCN(C/C=C/c2ccccc2)CC1	none
COC(=O)C1=C(c2ccc(C(C)=O)cc2)C[C@@H]2CC[C@H]1N2C(=O)N1CCC(O)CC1	none (no result: GSTO1 counter, Fh CTSL1 inh)
O=c1cc(C(F)(F)F)c2cc3c4c(c2o1)CCCN4CCC3	PAD4 FP inh 35 | PAD4 FP conf 38
O=C1CN=C(c2ccccc2)c2ccccc2N1Cc1ccc(C(F)(F)F)cc1	PP5 inh 13 | PP5 inh confirm inactive | PP1 inh counter inactive
Cn1ncnc2c(=O)n(C)c(=O)nc1-2	PAD4 FP inh 68, Apaf1 inhib 99, GSTO1 counter 94, Fh CTSL1 inh 111, UCH37 inh 100, PP5 inh 13 | GSTO1 confirm 92 | PAD4 FP conf 66 | UCH37 confirm 100
O=c1[nH]c(=S)n(-c2ccccc2F)c(O)c1C=Nc1ccc(N2CCOCC2)cc1	PAD4 FP inh 17, GSTO1 counter 43 | PAD4 FP conf inactive
CN1CCc2cc3c(c4c2C1Cc1ccccc1-4)OCO3 (configuration not stated)	PAD4 FP inh 58, Apaf1 inhib 91, GSTO1 counter 77 (no result: UCH37 inh) | GSTO1 confirm 63 | PAD4 FP conf inactive | Apaf-1 inh conf 67 | Rh110 interf inh inactive | Fluor interf inh inactive
Cc1oc(-c2ccccc2Cl)nc1CN1C(=O)CN=C(c2ccccc2)c2ccccc21	none
C[n+]1c(-c2ccccc2)c2cc(N)ccc2c2ccc(N)cc21	PAD4 FP inh 81, Apaf1 inhib 98, GSTO1 counter 104, Fh CTSL1 inh 31 | GSTO1 confirm 90 | PAD4 FP conf 74 | Apaf-1 inh conf 80 | Rh110 interf inh inactive | Fluor interf inh inactive
C/C=C(\C)C(=O)OC1C(C)=C2C(C1OC(=O)CCCCC)C(C)(OC(C)=O)CC(OC(=O)CCC)C1(O)C2OC(=O)C1(C)O (configuration not stated)	PP5 inh 11 (no result: UCH37 inh) | PP5 inh confirm 11 | PP1 inh counter inactive
